# Results gathered from unrelated publications.
# Lines come from different studies, so protocols differ.
# Target: Mitogen-activated protein kinase kinase kinase kinase 1 (MAP4K1, Homo sapiens, UniProt Q92918)
SMILES,read-out,mode,technique,tested at,measurement,result
CC(=O)N1CCC(c2ccc(C(=O)NC(=N)N)cc2C(F)(F)F)CC1,cell-free assay,,competition with immobilised ligand,1 µM,remaining binding,100%
CN1CC(Oc2cnc(C#N)cc2-c2ccn3nc(NC(=O)C4CC4)cc3c2)C1,enzyme activity,inhibitor,,1 µM,inhibition,4%
Cc1ccc(C(=O)NCc2ccsc2)cc1C#Cc1cn(C(C)C)c2ncnc(N)c12,enzyme activity,inhibitor,,1 µM,activity vs control,85%
O=C(Nc1cnn(-c2csc(C(=O)NC3COC3)c2)c1)Nc1ccccc1Cl,enzyme activity,inhibitor,,5 µM,remaining activity,132%
CC/C(=N\NC(=O)NCc1cccc(O)c1)c1ccc(O)c(C)c1O,enzyme activity,inhibitor,,0.1 µM,inhibition,17.1%
Cc1sc(C(=O)NC2COC2)cc1-n1cc(NC(=O)Nc2c(F)cccc2Cl)cn1,enzyme activity,inhibitor,,10 µM,remaining activity,99.2%
CCS(=O)(=O)c1cc2cc(C[C@](O)(CC(C)(C)c3ccc(F)cc3C(N)=O)C(F)(F)F)[nH]c2cn1,cell-free assay,,competition with immobilised ligand,1 µM,remaining binding,100%
Nc1ncnc2occ(-c3ccc(NC(=O)Nc4cc(C(F)(F)F)ccc4F)cc3)c12,cell-free assay,inhibitor,,20 µM,remaining signal,0.7%
Cc1ccc(C(=O)Nc2ccc(CN3CCN(C)CC3)c(C(F)(F)F)c2)cc1C#Cc1cnc2cccnn12,enzyme activity,inhibitor,,23.5 nM,remaining activity,8.5%
COc1cc2nccc(Oc3ccc(NC(=O)c4c5n(n(-c6ccc(F)cc6)c4=O)CCCC5)cc3)c2cc1OC,enzyme activity,inhibitor,,0.1 µM,inhibition,11%
CC(C)(O)[C@H]1CC[C@H](Nc2ccc3ncc(-c4cccc(C(F)(F)F)c4)n3n2)CC1,enzyme activity,inhibitor,,1 µM,remaining activity,79.6%
COc1cc(Cl)c(C(=O)N[C@@H](CN[C@H]2CC[C@@H](N)CC2)Cc2ccc(C#N)cc2)cc1-c1ccc(CN[C@H](C)c2ccc(C)cc2)o1,enzyme activity,inhibitor,,1 µM,remaining activity,96%
